Data set [1] has as its target Cannabinoid receptor 2 (Homo sapiens) (UniProt P34972). The data set is described as follows: Displacement of [3H]-CP55940 from human CB2 receptor expressed in HEK-Flp-In cell membranes at 10 uM incubated for 90 mins under dark condition by scintillation counting analysis relative to control. (In a radioligand displacement assay an active substance lowers the binding of a labelled ligand.)

Data set [2] addresses D(1A) dopamine receptor (Homo sapiens) (UniProt P21728). The data set is described as follows: Displacement of [3H]-SCH23390 from human dopamine D1 receptor transiently expressed in HEKT cell membranes at 10 uM incubated for 90 mins under dark condition by scintillation counting analysis relative to control.
Data set [3] concerns the target Sodium-dependent dopamine transporter (Homo sapiens) (UniProt Q01959). The data set can be described thus: Displacement of [3H]-WIN35428 from human DAT expressed in HEK cell membranes at 10 uM incubated for 90 mins under dark condition by scintillation counting analysis relative to control.
Data set [4] deals with Alpha-2B adrenergic receptor (Homo sapiens) (UniProt P18089). The data set can be described thus: Displacement of [3H]-rauwolscine from human adrenergic alpha2B receptor transiently expressed in HEKT cell membranes at 10 uM incubated for 90 mins under dark condition by scintillation counting analysis relative to control.
The target in data set [5] is 5-HT2B receptor (Homo sapiens, UniProt P41595). The data set is described as follows: Displacement of [3H]-LSD from human 5HT2B stably expressed in HEK cell membranes at 10 uM incubated for 90 mins under dark condition by scintillation counting analysis relative to control. Conditions: membranes of HEK cells stably expressing human 5HT2B, probe [3H]-LSD; call rule not given here.
5-HT2B receptor, sequence (P41595 whole entry): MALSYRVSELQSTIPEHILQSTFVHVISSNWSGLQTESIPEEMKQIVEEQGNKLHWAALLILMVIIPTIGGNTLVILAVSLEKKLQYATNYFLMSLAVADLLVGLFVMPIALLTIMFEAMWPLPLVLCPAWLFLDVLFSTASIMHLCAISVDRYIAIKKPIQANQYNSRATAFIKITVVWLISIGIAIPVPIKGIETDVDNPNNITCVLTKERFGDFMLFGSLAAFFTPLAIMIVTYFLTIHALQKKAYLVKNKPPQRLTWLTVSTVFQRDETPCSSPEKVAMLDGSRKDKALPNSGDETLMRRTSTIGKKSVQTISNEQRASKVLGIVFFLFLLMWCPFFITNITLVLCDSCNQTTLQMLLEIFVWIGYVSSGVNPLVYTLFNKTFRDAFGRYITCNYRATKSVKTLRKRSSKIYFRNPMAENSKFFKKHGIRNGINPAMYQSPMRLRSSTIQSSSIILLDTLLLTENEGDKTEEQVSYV
Data set [6] addresses 5-hydroxytryptamine receptor 1E (Homo sapiens) (UniProt P28566). The data set is described as follows: Displacement of [3H]-5-HT from human 5HT1E stably expressed in HEK cell membranes at 10 uM incubated for 90 mins under dark condition by scintillation counting analysis relative to control.
Data set [7] addresses 5-hydroxytryptamine receptor 6 (Homo sapiens) (UniProt P50406). The data set is described as follows: Displacement of [3H]-LSD from human 5HT6 stably expressed in HEK cell membranes at 10 uM incubated for 90 mins under dark condition by scintillation counting analysis relative to control.
Data set [8] is described as follows: Oral bioavailability in Sprague-Dawley rat at 20 mg/kg. Particulars: in vivo. Format: ADME, organism-based. Summed up:
(§1)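 Male Sprague-Dawley rats, 200–250 g, n = 3/group, randomly assigned; dosed 10 mg/kg iv or 20 mg/kg po in 10% DMSO:90% HP-β-CD. Retro-orbital blood sampled predose and 0.08 (iv only), 0.25, 0.5, 1, 2, 4, 8, 24 h. Noncompartmental analysis; Cmax read directly from plasma concentration–time plot; mean ± SEM.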

Data set [9] in a line: Apparent permeability across apical to basolateral side in MDCK-MDR1 cells. Particulars: dog. The class given is ADME, cell-based, Canis lupus familiaris.
The nature of data set [10]: Clearance in Sprague-Dawley rat at 20 mg/kg, po. The class given is ADME, organism-based. Particulars: in vivo. The gist of the method: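 Male Sprague-Dawley rats (200–250 g, n = 3/group) dosed po at 20 mg/kg in 10% DMSO:90% HP-β-CD. Retro-orbital blood taken from 0.25 to 24 h. Noncompartmental analysis; mean ± SEM.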
The target in data set [11] is 5-hydroxytryptamine receptor 3A (Homo sapiens) (UniProt P46098). The data set can be described thus: Displacement of [3H]-LY278584 from human 5HT3R transiently expressed in HEKT cell membranes at 10 uM incubated for 90 mins under dark condition by scintillation counting analysis relative to control.
Data set [12] addresses CYP2C19 (Homo sapiens, UniProt P33261). The data set can be described thus: Inhibition of CYP2C19 (unknown origin) at 10 uM relative to control. The class given is ADME. Summed up:
(§2)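 Each CYP isoform inhibition assay run with test compound at 10 µM; reported as percent inhibition.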

Data set [13] can be described thus: Volume of distribution at steady state in Sprague-Dawley rat at 20 mg/kg, po. Format: ADME, organism-based. Particulars: in vivo. The gist of the method:
as §1

Data set [14] deals with D(2) dopamine receptor (Homo sapiens) (UniProt P14416). The data set can be described thus: Displacement of [3H]-N-methylspiperone from human dopamine D2 receptor at 10 uM incubated for 90 mins under dark condition by scintillation counting analysis relative to control.
D(2) dopamine receptor (Homo sapiens), sequence (P14416 whole entry): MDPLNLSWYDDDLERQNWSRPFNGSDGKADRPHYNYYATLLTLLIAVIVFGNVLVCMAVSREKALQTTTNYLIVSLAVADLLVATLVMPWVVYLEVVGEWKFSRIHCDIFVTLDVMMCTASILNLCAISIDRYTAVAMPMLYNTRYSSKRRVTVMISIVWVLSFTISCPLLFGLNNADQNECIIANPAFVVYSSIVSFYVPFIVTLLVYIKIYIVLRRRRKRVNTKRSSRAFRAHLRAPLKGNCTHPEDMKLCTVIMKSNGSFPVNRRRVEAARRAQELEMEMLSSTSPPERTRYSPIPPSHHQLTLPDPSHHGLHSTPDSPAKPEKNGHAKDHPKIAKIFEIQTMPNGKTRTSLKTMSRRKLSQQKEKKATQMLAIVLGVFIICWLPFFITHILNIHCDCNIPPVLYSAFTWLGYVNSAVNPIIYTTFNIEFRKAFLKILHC
In data set [15] the target is D(3) dopamine receptor (Homo sapiens) (UniProt P35462). The data set is described as follows: Displacement of [3H]-N-methylspiperone from dopamine D3 receptor (unknown origin) at 10 uM incubated for 90 mins under dark condition by scintillation counting analysis relative to control.
For data set [16], the target named is T1, 5-hydroxytryptamine receptor 2C (Homo sapiens) (UniProt P28335).
T1 sequence (whole entry): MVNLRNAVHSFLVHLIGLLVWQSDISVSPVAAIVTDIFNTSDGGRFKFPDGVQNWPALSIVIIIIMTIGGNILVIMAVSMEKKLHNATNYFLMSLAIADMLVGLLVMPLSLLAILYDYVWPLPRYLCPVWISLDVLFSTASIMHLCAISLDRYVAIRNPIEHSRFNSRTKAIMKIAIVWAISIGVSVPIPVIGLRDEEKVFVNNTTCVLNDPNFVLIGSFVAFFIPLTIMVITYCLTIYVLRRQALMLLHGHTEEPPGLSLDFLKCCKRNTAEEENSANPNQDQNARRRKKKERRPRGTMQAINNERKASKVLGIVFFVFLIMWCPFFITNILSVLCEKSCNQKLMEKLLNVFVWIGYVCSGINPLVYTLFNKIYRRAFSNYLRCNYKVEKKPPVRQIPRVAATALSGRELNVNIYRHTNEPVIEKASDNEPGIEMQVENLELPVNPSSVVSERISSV
The data set is described as follows: Displacement of [3H]-mesulergine from human 5HT2C expressed in HEKT cell membranes at 10 uM incubated for 90 mins under dark condition by scintillation counting analysis relative to control.

The target in data set [17] is T2, 5-hydroxytryptamine receptor 2C (Homo sapiens, UniProt P28335).
T2 sequence (P28335 whole entry): T1 sequence (whole entry)
The data set can be described thus: Agonist activity at human 5HT2CR expressed in CHO cells assessed as increase in intracellular calcium release at 1 nM incubated for 15 mins measured at 1 secs interval for 120 secs by calcium 4 dye based FLIPR assay relative to 5-HT. The class given is cell-based. Conditions: 0.001 µM. Summed up:
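h5-HT2CR (unedited INI isoform) stably expressed in CHO cells; cells plated ~24 h, serum-free medium 3 h, then Calcium 4 dye with 2.5 mM probenecid in Ca/Mg-free HBSS pH 7.4 for 60 min at 37°C plus 15 min at room temperature. Compound given alone, read for 15 min before 5-HT. Peak fluorescence is expressed relative to the 5-HT Emax. 4-6 biological replicates, each in triplicate.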
(In general: Calcium assays in cells follow changes in intracellular calcium, usually with a dye or a luminescent sensor.)

The target in data set [18] is CYP2D6 (Homo sapiens, UniProt P10635). The data set can be described thus: Inhibition of CYP2D6 (unknown origin) at 10 uM relative to control. Format: ADME. The gist of the method: as §2
CYP2D6, sequence (P10635 whole entry): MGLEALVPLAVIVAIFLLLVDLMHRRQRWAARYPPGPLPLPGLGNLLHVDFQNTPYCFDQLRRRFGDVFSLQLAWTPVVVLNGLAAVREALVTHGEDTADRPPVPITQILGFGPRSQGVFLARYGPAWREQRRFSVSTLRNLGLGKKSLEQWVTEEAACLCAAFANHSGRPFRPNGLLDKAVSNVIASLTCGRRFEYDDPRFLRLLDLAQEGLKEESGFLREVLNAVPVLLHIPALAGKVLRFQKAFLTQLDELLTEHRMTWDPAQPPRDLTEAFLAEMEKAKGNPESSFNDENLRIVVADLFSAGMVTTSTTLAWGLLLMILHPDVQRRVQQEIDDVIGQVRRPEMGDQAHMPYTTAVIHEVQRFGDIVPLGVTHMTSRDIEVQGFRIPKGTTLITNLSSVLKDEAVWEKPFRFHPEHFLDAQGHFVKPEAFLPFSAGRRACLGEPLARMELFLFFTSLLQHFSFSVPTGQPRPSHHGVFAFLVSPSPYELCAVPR
Data set [19] has as its system Rattus norvegicus. The data set is described as follows: Potentiation of WAY163909-induced neurobiological activity in Sprague-Dawley rat assessed as increase in number of rat choosing WAY163909 associated lever at 2 mg/kg, ip treated 15 mins prior to WAY163909 addition and measured after 15 mins by drug discrimination test (reference value: 53%). The class given is functional.

Data set [20] concerns the target CYP2C9 (Homo sapiens, UniProt P11712). The data set can be described thus: Inhibition of CYP2C9 (unknown origin) at 10 uM relative to control. Format: ADME. Summed up:
as §2

The target of data set [21] is D(1B) dopamine receptor (Homo sapiens) (UniProt P21918). The data set is described as follows: Displacement of [3H]-SCH23390 from human dopamine D5 receptor expressed in HEKT cell membranes at 10 uM incubated for 90 mins under dark condition by scintillation counting analysis relative to control.
D(1B) dopamine receptor (Homo sapiens), sequence (P21918 whole entry): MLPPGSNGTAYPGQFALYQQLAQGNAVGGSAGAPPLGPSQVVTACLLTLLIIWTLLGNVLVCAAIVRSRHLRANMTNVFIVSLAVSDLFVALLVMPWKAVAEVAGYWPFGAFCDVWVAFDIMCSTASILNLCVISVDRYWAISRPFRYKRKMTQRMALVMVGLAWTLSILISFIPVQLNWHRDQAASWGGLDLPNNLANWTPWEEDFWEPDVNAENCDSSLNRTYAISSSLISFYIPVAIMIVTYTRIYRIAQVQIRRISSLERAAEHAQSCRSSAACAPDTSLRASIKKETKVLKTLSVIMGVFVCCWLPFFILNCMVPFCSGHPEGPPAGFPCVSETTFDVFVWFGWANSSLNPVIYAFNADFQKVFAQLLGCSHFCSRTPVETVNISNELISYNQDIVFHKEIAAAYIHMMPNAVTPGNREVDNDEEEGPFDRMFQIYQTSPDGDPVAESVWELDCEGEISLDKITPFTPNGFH

Sodium-dependent dopamine transporter (Homo sapiens), sequence (Q01959 whole entry): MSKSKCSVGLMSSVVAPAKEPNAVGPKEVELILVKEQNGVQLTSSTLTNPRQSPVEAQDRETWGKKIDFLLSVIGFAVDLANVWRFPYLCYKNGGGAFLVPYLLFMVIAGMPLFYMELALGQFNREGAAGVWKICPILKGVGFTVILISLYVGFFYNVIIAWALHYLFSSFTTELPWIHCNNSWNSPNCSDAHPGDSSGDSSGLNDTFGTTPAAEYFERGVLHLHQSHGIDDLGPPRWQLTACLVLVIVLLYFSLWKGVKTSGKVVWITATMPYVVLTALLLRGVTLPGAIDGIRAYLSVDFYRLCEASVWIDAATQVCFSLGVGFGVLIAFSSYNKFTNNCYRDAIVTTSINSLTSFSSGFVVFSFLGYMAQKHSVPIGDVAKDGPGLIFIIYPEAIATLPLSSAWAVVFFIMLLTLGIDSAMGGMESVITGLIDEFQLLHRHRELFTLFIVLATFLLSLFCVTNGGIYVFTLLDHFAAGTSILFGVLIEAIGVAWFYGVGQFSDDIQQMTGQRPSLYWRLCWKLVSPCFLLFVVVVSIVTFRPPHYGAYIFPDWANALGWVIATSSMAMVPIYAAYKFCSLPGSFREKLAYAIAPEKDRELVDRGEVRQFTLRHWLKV
Cannabinoid receptor 2 (Homo sapiens), sequence (P34972 whole entry): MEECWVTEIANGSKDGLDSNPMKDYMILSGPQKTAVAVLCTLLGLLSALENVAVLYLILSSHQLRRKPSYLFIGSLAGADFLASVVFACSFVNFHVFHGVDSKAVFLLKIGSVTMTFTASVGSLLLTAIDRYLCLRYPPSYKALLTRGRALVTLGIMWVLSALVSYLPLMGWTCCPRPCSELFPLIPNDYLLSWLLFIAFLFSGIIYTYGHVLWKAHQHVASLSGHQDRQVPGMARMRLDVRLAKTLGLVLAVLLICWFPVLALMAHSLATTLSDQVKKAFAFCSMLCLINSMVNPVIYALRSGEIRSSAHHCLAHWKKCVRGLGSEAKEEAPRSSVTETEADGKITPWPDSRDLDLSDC
D(1A) dopamine receptor (Homo sapiens), sequence (P21728 whole entry): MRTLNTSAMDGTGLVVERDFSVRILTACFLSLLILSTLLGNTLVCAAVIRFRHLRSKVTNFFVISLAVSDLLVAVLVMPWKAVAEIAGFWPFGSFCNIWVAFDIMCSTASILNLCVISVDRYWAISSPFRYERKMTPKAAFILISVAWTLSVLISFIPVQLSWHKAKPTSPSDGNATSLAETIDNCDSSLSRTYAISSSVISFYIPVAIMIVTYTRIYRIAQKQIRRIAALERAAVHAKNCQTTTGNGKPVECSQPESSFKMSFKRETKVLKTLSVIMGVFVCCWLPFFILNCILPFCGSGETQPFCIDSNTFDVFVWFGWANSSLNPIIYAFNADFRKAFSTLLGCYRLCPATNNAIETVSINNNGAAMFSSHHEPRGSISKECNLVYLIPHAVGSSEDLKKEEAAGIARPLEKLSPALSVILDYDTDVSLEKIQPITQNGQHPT
5-hydroxytryptamine receptor 6 (Homo sapiens), sequence (P50406 whole entry): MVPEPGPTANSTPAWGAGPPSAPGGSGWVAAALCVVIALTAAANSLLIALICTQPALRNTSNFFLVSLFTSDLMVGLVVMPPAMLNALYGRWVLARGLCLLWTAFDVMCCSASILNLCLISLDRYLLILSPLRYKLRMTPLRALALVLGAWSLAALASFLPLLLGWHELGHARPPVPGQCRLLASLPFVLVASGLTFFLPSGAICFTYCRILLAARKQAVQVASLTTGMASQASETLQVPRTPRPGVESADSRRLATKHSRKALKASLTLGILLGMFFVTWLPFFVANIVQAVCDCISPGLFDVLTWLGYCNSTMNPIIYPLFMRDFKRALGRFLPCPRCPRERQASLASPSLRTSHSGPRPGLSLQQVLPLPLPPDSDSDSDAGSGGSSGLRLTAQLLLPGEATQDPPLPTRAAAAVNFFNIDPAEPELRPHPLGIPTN
5-hydroxytryptamine receptor 1E (Homo sapiens), sequence (P28566 whole entry): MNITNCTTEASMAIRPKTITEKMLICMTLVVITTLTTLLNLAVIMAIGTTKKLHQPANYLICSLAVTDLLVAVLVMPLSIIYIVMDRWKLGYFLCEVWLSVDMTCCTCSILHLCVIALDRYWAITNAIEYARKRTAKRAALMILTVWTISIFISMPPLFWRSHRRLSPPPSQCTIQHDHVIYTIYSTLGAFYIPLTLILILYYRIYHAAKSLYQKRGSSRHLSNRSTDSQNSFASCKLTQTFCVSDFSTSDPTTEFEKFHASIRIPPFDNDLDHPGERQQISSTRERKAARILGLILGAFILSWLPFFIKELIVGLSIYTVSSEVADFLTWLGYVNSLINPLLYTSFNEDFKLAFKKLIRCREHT
CYP2C9, sequence (P11712 whole entry): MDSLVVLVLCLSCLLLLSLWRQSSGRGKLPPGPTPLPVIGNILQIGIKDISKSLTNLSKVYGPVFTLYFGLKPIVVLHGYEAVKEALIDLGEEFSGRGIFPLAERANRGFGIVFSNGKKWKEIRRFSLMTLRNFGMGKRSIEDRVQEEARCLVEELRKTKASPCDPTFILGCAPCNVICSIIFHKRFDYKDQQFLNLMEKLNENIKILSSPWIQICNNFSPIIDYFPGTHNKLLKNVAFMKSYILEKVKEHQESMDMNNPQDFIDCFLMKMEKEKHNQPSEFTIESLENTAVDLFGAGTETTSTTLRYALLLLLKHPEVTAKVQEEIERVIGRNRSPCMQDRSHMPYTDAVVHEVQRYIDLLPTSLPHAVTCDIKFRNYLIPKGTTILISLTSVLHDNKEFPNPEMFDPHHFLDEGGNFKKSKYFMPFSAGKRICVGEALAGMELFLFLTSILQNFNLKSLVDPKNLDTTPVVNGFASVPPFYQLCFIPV

As usually defined, the inhibition is the relative decrease from the control value, in per cent. The term Papp denotes a coefficient for how fast a substance crosses the barrier. A word on the CL/F: it is the apparent clearance, not corrected for the fraction that reaches the circulation. With `O=C(NC[C@H](O)CO)[C@@H]1C[C@H](c2ccccc2)CCN1` (mixture of isomers), the inhibition is 30.6% in data set [1]; 9.7% in [2]; 40.8% in [3]; 14.5% in [4]; 6.3% in [6]; 2.5% in data set [7]. The inhibition worked out at 22.3% in data set [11]; 7.5% in data set [14]; 19.4% in data set [15]; 26.9% in data set [16]; 9.4% in data set [21]. Besides, in [5], the inhibition at 1.5 h, 10 µM was -7.2%. In addition, in [8], the F is 36.3%. In addition, the Papp in data set [9] was found to be 0.4 nm/s. Further, in data set [10], the CL/F is 10.9 L/h/kg. The inhibition at 10 µM stood at 0% in data set [12], 1.9% in data set [18] and 0% in [20]. Also, the Vdss in [13] is 70.6 L/kg. Also, the Activity result was “Not Active” in data set [17] and 92% in data set [19].

The values are drawn from ChEMBL document CHEMBL4622923, “Discovery of 4-Phenylpiperidine-2-Carboxamide Analogues as Serotonin 5-HT2C Receptor-Positive Allosteric Modulators with Enhanced Drug-like Properties” (J Med Chem, 2020).
